From the array DNA melting data of Ke et al. (doi:10.1101/2024.01.08.574731) come the findings set out here.

Data set [1] is described as follows: folding enthalpy; higher = less favourable; fluorescence melt of hairpins on a sequencing array, two-state fit. The following applies: sodium 0.088 M. Summed up: (§1)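 Hairpins were imaged by Cy3 fluorescence on a sequenced MiSeq flow cell with annealed Cy3 and quencher oligos, in 50 mM Na-HEPES pH 8.0, 25 mM NaCl, in 2.5 °C steps up to 60 °C. Bootstrapped two-state fits of normalised signals gave melting temperature and folding enthalpy. Four replicates were combined by inverse variance, and fitted temperatures were raised by 9.35 °C to match UV melts.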

Data set [2] can be described thus: melting temperature; fluorescence melt of hairpins on a sequencing array, two-state fit, raised by 9.35 °C to match UV melts. The note with it: sodium 0.088 M. Summed up:
as §1

Take CTCTTGAAAAAGAG (((((....))))): in data set [1], the folding enthalpy is -10.4 kcal/mol. Moreover, the Tm in data set [2] stood at 36.2 °C.
As to CTGAAGAAATTCAG (((((....))))), the folding enthalpy in data set [1] was -12.5 kcal/mol. For the same sequence, in data set [2], the Tm came out at 33.4 °C.
For CTGACGAAAGTCAG (((((....))))) the same measures were -29 kcal/mol and 65 °C.
On the same counts, the results for CTGGTGAAAACCAG (((((....))))) are -20.3 kcal/mol and 52.8 °C.
On to CTGTAGAAATACAG (((((....))))), for which the folding enthalpy in data set [1] was -14.5 kcal/mol. Further, the Tm in data set [2] is 39.4 °C.
For CTTGTGAAAACAAG (((((....))))) the same measures were -23.1 kcal/mol and 45.2 °C.
Take GAAAAAGAAATTTTTC ((((((....)))))): in data set [1], the folding enthalpy is -14.6 kcal/mol. The Tm in data set [2] was found to be 28.1 °C.
Take GAAAACCGAAAGGTGTTC (((.(((....))).))): the folding enthalpy in data set [1] was -19.9 kcal/mol. The Tm in data set [2] turned out to be 44.9 °C.
For GAAAACCGAAAGGTTTC (((.(((....)))))) the same measures were -15.9 kcal/mol and 44.2 °C.
On the same counts, the results for GAAAACGAAAGTTTGTTC ((((((....)))..))) are -13.5 kcal/mol and 28.4 °C.
On to GAAAACGGAAACGCTTTC ((((.((....)).)))), for which the folding enthalpy in data set [1] was -32.4 kcal/mol. The Tm in data set [2] turned out to be 34.8 °C.
Turning to GAAAAGCGAAAGCTGTTC (((.(((....))).))), the folding enthalpy in data set [1] is -18 kcal/mol. Moreover, the Tm in data set [2] turned out to be 44.9 °C.
With GAAAAGGGAAACCCTTTC ((((.((....)).)))), the folding enthalpy in data set [1] is -17 kcal/mol. For the same sequence, the Tm in data set [2] is 32.6 °C.
For GAAAATACGAAAGTATTC (((..(((....)))))) the same measures were -13.7 kcal/mol and 27.7 °C.
As for GAAACACGAAAGTGATTC (((.(((....))).))), the folding enthalpy in data set [1] is -29.6 kcal/mol. The Tm in data set [2] stood at 45.5 °C.
For GAAACAGGAAACTGCTTC (((.(((....))).))) the same measures were -21.9 kcal/mol and 31.6 °C.
For GAAACCCGAAAGGGTTC (((.(((....)))))) the same measures were -10.2 kcal/mol and 51.5 °C.
GAAACCGAAAGGTCTTTC ((((((....)))..))): the folding enthalpy in data set [1] is -14 kcal/mol. Also, in data set [2], the Tm stood at 32.3 °C.
As for GAAACCGAAAGGTGATTC ((((((....)))..))), the folding enthalpy in data set [1] is -22.4 kcal/mol. The Tm in data set [2] turned out to be 41.6 °C.
For GAAACCGAAAGGTTGTTC ((((((....)))..))) the same measures were -13.7 kcal/mol and 36.8 °C.
Take GAAACCGAAAGGTTTC ((((((....)))))): in data set [1], the folding enthalpy was -29.4 kcal/mol. Further, the Tm in data set [2] worked out at 67.1 °C.
Consider GAAACCGGAAACGGCTTC (((.(((....))).))), for which, in data set [1], the folding enthalpy was -23.6 kcal/mol. For the same sequence, the Tm in data set [2] is 42 °C.
On the same counts, the results for GAAACGAAAGTTTC (((((....))))) are -29.1 kcal/mol and 53.4 °C.
For GAAACTGGAAACAGTCTC ((.((((....)))).)) the same measures were -15.5 kcal/mol and 28 °C.
As to GAAAGAGAAATCTTTC ((((((....)))))), the folding enthalpy in data set [1] was -18.2 kcal/mol. The Tm in data set [2] was determined as 36.8 °C.
As for GAAAGAGGAAACTCTTTC (((((((....))))))), the folding enthalpy in data set [1] was -37.8 kcal/mol. Also, in data set [2], the Tm is 51.2 °C.
For GAAAGCCGAAAGGCGTTC (((.(((....))).))) the same measures were -12.3 kcal/mol and 52.3 °C.
GAAAGCGAAAGCTCCTTC ((((((....)))..))): in data set [1], the folding enthalpy was -10.2 kcal/mol. Moreover, the Tm in data set [2] was 31.4 °C.
For GAAAGCGAAAGCTCGTTC ((((((....)))..))) the same measures were -9.57 kcal/mol and 25.9 °C.
For GAAAGCGAAAGCTCTTC ((((((....))).))) the same measures were -17.9 kcal/mol and 44.3 °C.
For GAAAGCGAAAGCTGGTTC ((((((....)))..))), the folding enthalpy in data set [1] is -9.59 kcal/mol. The Tm in data set [2] worked out at 29.3 °C.
On the same counts, the results for GAAAGCGGAAACGCTTCC (.(((((....))))).) are -12.3 kcal/mol and 41.4 °C.
Take GAAAGCGGAAACGCTTTC (((((((....))))))): the folding enthalpy in data set [1] is -41 kcal/mol. Also, the Tm in data set [2] was found to be 65.5 °C.
For GAAAGGACGAAAGTCTTC (((..(((....)))))) the same measures were -11.8 kcal/mol and 24.9 °C.
As for GAAAGGCGAAAGCCTTC (((.(((....)))))), the folding enthalpy in data set [1] was -10.4 kcal/mol. Further, in data set [2], the Tm amounted to 49.6 °C.
On the same counts, the results for GAAATCGGAAACGATTTC (((((((....))))))) are -42.9 kcal/mol and 59.5 °C.
On the same counts, the results for GAAATGGGAAACCATTCC (.(((((....))))).) are -14.8 kcal/mol and 31 °C.
